Results pooled from the literature.
Protocols differ between the studies behind these lines. pIC50: −log10 of the molar value.
ABHD6: Monoacylglycerol lipase ABHD6 (ABHD6, Homo sapiens, UniProt Q9BV23)
BTK: Tyrosine-protein kinase BTK (BTK, Homo sapiens, UniProt Q06187)
MMP14: Matrix metalloproteinase-14 (MMP14, Homo sapiens, UniProt P50281)
NTSR1: Neurotensin receptor type 1 (NTSR1, Homo sapiens, UniProt P30989)
Kir1 channel protein: Kir1 channel protein (Aedes aegypti, UniProt L0EQS9)
TGM2: Protein-glutamine gamma-glutamyltransferase (TGM2, Homo sapiens, UniProt P21980)
CYP2E1: Cytochrome P450 2E1 (CYP2E1, Homo sapiens, UniProt P05181)

The pIC50 of O=C(Oc1nsnc1N1CCC2CCCCC2C1)N1CCCCC1 (centres unmarked) is reported as 6.25 (ABHD6; enzyme activity, inhibitor, fluorescence; lysate).
N#CN1C[C@H](n2nc(-c3ccc(Oc4ccc(Cl)cn4)cc3)c(C(N)=O)c2N)CCC12CC2 gave a pIC50 of 8.40 to 9.30 (BTK; enzyme activity, inhibitor).
With COc1ccc(F)cc1C(=O)NCc1ccc(-c2nn([C@@H](C)C(F)(F)F)c(N)c2C(N)=O)cc1 the pIC50 was 8.38 (BTK; phosphorylation in cells, inhibitor, western blot).
For O=C(Nc1cccnc1)N1CCC(Cc2cccc(Oc3ccc(C(F)(F)F)cn3)c2)CC1, the pIC50 was under 5.00 (Arylacetamide deacetylase (Homo sapiens, UniProt P22760); enzyme activity, inhibitor).
Cc1noc(-c2cc3cc(-c4nc(C(=O)NCc5cccnc5)[nH]c4C)ccc3[nH]2)n1 has a pIC50 of under 4.70 (MMP14; enzyme activity, inhibitor).
Cc1cc(O)cc(C)c1C[C@H](NC(=O)[C@@H]1CCCN1C(=O)[C@H](CCCNC(=N)N)NC(=O)[C@H](CCCNC(=N)N)N(C)C(=O)[C@@H](CCC(N)=O)NC(=O)[C@@H](CCC(N)=O)NC(=O)[C@@H](CCC(N)=O)NC(=O)[C@H](Cc1cn(CCNC(=O)[C@H](CC(C)C)NC(=O)[C@H](CC(C)C)NC(=O)C2OC2C(=O)O)nn1)NC(=O)CN1CCN(CC(=O)O)CCN(CC(=O)O)CCN(CC(=O)O)CC1)C(=O)N[C@H](C(=O)N[C@@H](CC(C)C)C(=O)O)C(C)(C)C (mixture of isomers) has a pIC50 of 7.04 (NTSR1; ligand displacement, radioligand).
With CC/C(=N\NC(=O)C(C)Nc1ccccc1)c1ccc(O)c(C)c1O (centres unmarked) the pIC50 was 7.88 (Ribosomal protein S6 kinase alpha-5 (RPS6KA5, Homo sapiens, UniProt O75582); enzyme activity, inhibitor).
O=[N+]([O-])c1ccc(N2CCN(S(=O)(=O)c3ccccc3)CC2)cc1NCc1cccnc1 gave a pIC50 of 6.26 (Kir1 channel protein; ion flux, inhibitor).
For COc1ccc2c(Oc3ccc4c(C(=O)Nc5ccccc5N)cccc4c3)ccnc2c1, the pIC50 was under 6.30 (BTK; enzyme activity, inhibitor).
For O=[N+]([O-])c1ccc(N2CCN(S(=O)(=O)c3ccc(Cl)cc3)CC2)cc1NCc1cccnc1, the pIC50 was 5.83 (Kir1 channel protein; ion flux, inhibitor).
With Cc1cnc(-c2ccc(-c3ccc(NC(=O)Nc4c(F)cc(F)cc4F)cc3F)c3c2C(=O)NC3)[nH]1 the pIC50 was 7.76 (Mitogen-activated protein kinase kinase kinase 19 (MAP3K19, Homo sapiens, UniProt Q56UN5); enzyme activity, inhibitor).
CC[C@H](C)[C@H](NC(C)=O)C(=O)N[C@@H](CCC(=O)O)C(=O)N[C@H](C(=O)N[C@H](C=O)CC(=O)O)[C@@H](C)O has a pIC50 of 7.07 (Caspase-4 (Casp4, Mus musculus, UniProt P70343); enzyme activity, inhibitor).
For O=[N+]([O-])c1ccc(N2CCN(S(=O)(=O)c3ccc(F)cc3)CC2)cc1NCc1ccncc1, the pIC50 was 7.30 (Kir1 channel protein; ion current, inhibitor, patch clamp).
With O=C1Nc2cc(Oc3ccc4c(c3)NC(=O)C4=O)ccc2C1=O the pIC50 was 4.40 to 4.52 (TGM2; enzyme activity, inhibitor).
C=CC(=O)Nc1cc(Nc2nccc(Nc3cc(Cl)c(F)cc3C(C)(C)O)n2)c(OC)cc1N1CC[C@@H](N(C)C)C1 gave a pIC50 of 6.67 (BTK; enzyme activity, inhibitor; with preincubation).
The pIC50 of CCc1cc(/C(C)=N/OCc2ccc(C3CCCCC3)c(C(F)(F)F)c2)ccc1CN1CC(C(=O)O)C1 is reported as under 6.30 (CYP2E1; enzyme activity, inhibitor; human, liver microsomes; 20 min).
The pIC50 of O=C(Nc1c[nH]nc1C(=O)NC1CCNCC1)c1cc(F)cc(F)c1 is reported as 5.72 (Cyclin-dependent kinase 17 (CDK17, Homo sapiens, UniProt Q00537); target engagement in cells, BRET).
With O=C1Nc2ccc(I)cc2/C1=C/c1cc(Br)c(O)c(Br)c1 the pIC50 was 4.30 (TGM2; enzyme activity, inhibitor).
With Cn1nc(C(=O)NCc2ccc(C(=O)O)cc2)cc1-c1ccc2[nH]c(-c3cccnc3)cc2c1 the pIC50 was under 4.70 (MMP14; enzyme activity, inhibitor).
The pIC50 of COc1ccc(F)cc1C(=O)NCc1ccc(-c2nn([C@@H](C)C(F)(F)F)c(N)c2C(N)=O)cc1 is reported as 7.86 (Tyrosine-protein kinase BTK (BTK, Homo sapiens, UniProt Q06187, C481G); phosphorylation in cells, inhibitor).
CN1CCN(c2ccc(Nc3ncc4cc(C#N)c(=O)n(C5CCCC5)c4n3)cc2)CC1 has a pIC50 of 5.51 (Receptor tyrosine-protein kinase erbB-4 (ERBB4, Homo sapiens, UniProt Q15303); enzyme activity, inhibitor).
O=S(=O)(c1ccc(Cl)cc1)N1CCN(c2cccc(NCc3ccncc3)c2)CC1 has a pIC50 of 5.05 to 5.40 (Kir1 channel protein; ion flux, inhibitor).
With COc1cc2c(NC3CCN(C)CC3)nc(N3CCCN(C)CC3)nc2cc1OCCCN(C)C the pIC50 was under 4.24 (Lysine-specific demethylase 4E (KDM4E, Homo sapiens, UniProt B2RXH2); enzyme activity, inhibitor).
For Cn1nc(C(=O)NCc2ccc(C(=O)O)cc2)cc1-c1ccc2[nH]c(-c3cncnc3)cc2c1, the pIC50 was under 4.70 (MMP14; enzyme activity, inhibitor).
N#Cc1ccc(N2CCN(S(=O)(=O)c3ccc(F)cc3)CC2)cc1NCc1ccncc1 gave a pIC50 of 7.56 (Kir1 channel protein; ion current, inhibitor, patch clamp).
Cc1noc(-c2cc3cc(-c4nc(C(=O)NCc5ccncc5)[nH]c4C)ccc3[nH]2)n1 gave a pIC50 of under 4.70 (MMP14; enzyme activity, inhibitor).
O=[N+]([O-])c1ccc(N2CCN(S(=O)(=O)c3ccc(F)cc3)CC2)cc1NCc1ccccn1 has a pIC50 of 6.10 (Kir1 channel protein; ion flux, inhibitor).
CC1=CC(=O)C(C(C)C)=CC1=O has a pIC50 of 4.01 (CYP2E1; enzyme activity, inhibitor, HPLC).
For N#Cc1ccc(N2CCN(S(=O)(=O)c3ccc(Cl)cc3)CC2)cc1NCc1ccncc1, the pIC50 was 6.13 (Kir1 channel protein; ion flux, inhibitor).
Cn1nc(C(=O)NCc2ccc(C(=O)O)cc2)cc1-c1ccc2[nH]c(-c3ccncc3)cc2c1 gave a pIC50 of under 4.70 (MMP14; enzyme activity, inhibitor).
For Cc1cc(O)cc(C)c1C[C@H](NC(=O)[C@@H]1CCCN1C(=O)[C@H](CCCNC(=N)N)NC(=O)[C@H](CCCNC(=N)N)N(C)C(=O)CNC(=O)[C@@H](CO)NC(=O)CNC(=O)[C@H](Cc1cn(CCNC(=O)[C@H](Cc2ccc(O)cc2)NC(=O)[C@H](CC(C)C)NC(=O)C2OC2C(=O)O)nn1)NC(=O)CN1CCN(CC(=O)O)CCN(CC(=O)O)CCN(CC(=O)O)CC1)C(=O)N[C@H](C(=O)N[C@@H](CC(C)C)C(=O)O)C(C)(C)C (mixture of isomers), the pIC50 was 7.06 (NTSR1; ligand displacement, radioligand).
For Cc1noc(-c2cc3cc(-c4nc(C(=O)NCc5ccccn5)[nH]c4C)ccc3[nH]2)n1, the pIC50 was under 4.70 (MMP14; enzyme activity, inhibitor).
For CC(C)(C)c1cc(Cc2cc(C(C)(C)C)c(O)c(C(C)(C)C)c2)cc(C(C)(C)C)c1O, the pIC50 was 4.77 (Sarcoplasmic/endoplasmic reticulum calcium ATPase 1 (ATP2A1, Oryctolagus cuniculus, UniProt P04191); ATPase activity, inhibitor, absorbance; pH 7.3).
Cc1noc(-c2cc3cc(-c4nc(C(N)=O)[nH]c4C)ccc3[nH]2)n1 has a pIC50 of under 4.55 (MMP14; enzyme activity, inhibitor).
O=C(Oc1nsnc1N1CCOCC1)N1CCCCC1 gave a pIC50 of 7.07 (ABHD6; enzyme activity, inhibitor, fluorescence; lysate).
O=[N+]([O-])c1ccc(N2CCN(S(=O)(=O)c3ccc(Cl)cc3)CC2)cc1NCc1ccco1 gave a pIC50 of 6.08 (Kir1 channel protein; ion flux, inhibitor).
The pIC50 of O=C(O)CC(=O)C(=O)O is reported as 2.99 (L-lactate dehydrogenase B chain (LDHB, Homo sapiens, UniProt P07195); enzyme activity, inhibitor).
With O=C(c1cc(O)c(O)c([N+](=O)[O-])c1)c1ccccc1F the pIC50 was 7.55 (Catechol O-methyltransferase (COMT, Sus scrofa, UniProt Q99028); enzyme activity, inhibitor).
